According to ChEMBL document CHEMBL1137941, “Doxorubicin prodrug on the basis of tert-butyl cephalosporanate sulfones” (Bioorg Med Chem Lett, 2004):
Converted amounts (≈) assume the structure as drawn. The source made the active and inactive calls. The rule behind the calls is not given here.

How the values were obtained:
[1] = test system: B16; assay: In vitro cytotoxic concentration against mouse melanoma cell line (B16) using MTT coloration; type: functional, cell-based
[2] = test system: B16; assay: Growth inhibitory effect when administered at dose of 1.5 mg/kg/day given in the schedule of 1,2,3,4,7 day against (B16) mouse melanoma at eleventh day was determined; type: functional; conditions: B16, read-out: Inhibition
Method in brief: (§1)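 Mice given the agent on days 1, 2, 3, 4 and 7. Doxorubicin was given in physiological solution (0.9% NaCl, pH 6.2). Prodrugs were given in the same solution with 2% DMSO and 0.3% agarose. Tumour growth inhibition (%) was read on fixed days against a vehicle-treated control; in the 2.0 mg/kg/day series, controls received physiological solution only. Negative values mean tumour growth was activated.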

[3] = test system: B16; assay: Growth inhibitory effect when administered at dose of 2.0 mg/kg/day given in the schedule of 1,2,3,4,7 day against (B16) mouse melanoma at eleventh day was determined; ND= No data; type: functional; method in brief: as §1
[4] = test system: B16; assay: Growth inhibitory effect when administered at dose of 2.0 mg/kg/day given in the schedule of 1,2,3,4,7 day against (B16) mouse melanoma at fourteenth day was determined; type: functional; method in brief: as §1
[5] = test system: B16; assay: Growth inhibitory effect when administered at dose of 5.0 mg/kg/day given in the schedule of 1,2,3,4,7 day against (B16) mouse melanoma at eleventh day was determined; type: functional; method in brief: as §1
[6] = test system: B16; assay: Growth inhibitory effect when administered at dose of 5.0 mg/kg/day given in the schedule of 1,2,3,4,7 day against (B16) mouse melanoma at fourteenth day was determined; type: functional; method in brief: as §1
[7] = test system: HT-1080; assay: In vitro cytotoxic concentration against human fibrosarcoma cell line (HT1080) using MTT coloration; type: functional, cell-based
[8] = test system: HT-1080; assay: In vitro inhibitory activity against human fibrosarcoma cell line (HT1080) using CV coloration; type: functional, cell-based
[9] = test system: MG-22A; assay: In vitro cytotoxic concentration against mouse hepatoma cell line (MG-22A) using MTT coloration; type: functional, cell-based
[10] = test system: MG-22A; assay: In vitro inhibitory activity against mouse hepatoma cell line (MG-22A) using CV coloration; type: functional, cell-based
[11] = test system: Mus musculus; assay: Physiological change in cardiomyocytes after the treatment of male JRC healthy mice by the administration of compound at dose of 1.5 mg/kg/day cells isolated on the 9th day by using CB assay; type: functional
Method in brief: (§2)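 Male JRC mice, healthy or bearing Sarcoma S-180, were dosed on days 1, 2, 3, 4 and 7. Cardiomyocytes were isolated on day 9 and resuspended in DMEM with 4% FBS, 2 mM glutamine, 13 mM NaHCO₃, 10 mM HEPES and streptomycin. After 4 h at 37° (95% air/5% CO₂), serum was omitted. Intracellular peptide was read by Coomassie Blue and mitochondrial redox by MTT, against cells from untreated animals.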

[12] = test system: Mus musculus; assay: Physiological change in cardiomyocytes after the treatment of male JRC healthy mice by the administration of compound at dose of 1.5 mg/kg/day cells isolated on the 9th day by using MTT assay; type: functional; method in brief: as §2
[13] = test system: Mus musculus; assay: Physiological change in cardiomyocytes after the treatment of male JRC healthy mice by the administration of compound at dose of 5.0 mg/kg/day cells isolated on the 9th day by using CB assay; type: functional; method in brief: as §2
[14] = test system: Mus musculus; assay: Physiological change in cardiomyocytes after the treatment of male JRC healthy mice by the administration of compound at dose of 5.0 mg/kg/day cells isolated on the 9th day by using MTT assay; type: functional; method in brief: as §2
[15] = test system: Mus musculus; assay: Physiological change in cardiomyocytes after the treatment of male JRC mice with transplanted sarcoma S-180 by the administration of compound at dose of 1.5 mg/kg/day cells isolated on the 9th day by using CB assay; type: functional; method in brief: as §2
[16] = test system: Mus musculus; assay: Physiological change in cardiomyocytes after the treatment of male JRC mice with transplanted sarcoma S-180 by the administration of compound at dose of 1.5 mg/kg/day cells isolated on the 9th day by using MTT assay; type: functional; method in brief: as §2
[17] = test system: Mus musculus; assay: Physiological change in cardiomyocytes after the treatment of male JRC mice with transplanted sarcoma S-180 by the administration of compound at dose of 5.0 mg/kg/day cells isolated on the 9th day by using CB assay; type: functional; method in brief: as §2
[18] = test system: Mus musculus; assay: Physiological change in cardiomyocytes after the treatment of male JRC mice with transplanted sarcoma S-180 by the administration of compound at dose of 5.0 mg/kg/day cells isolated on the 9th day by using MTT assay; type: functional; method in brief: as §2
[19] = test system: N2a; assay: In vitro inhibitory activity against mouse neuroblastoma (neuro 2A) using CV coloration; type: functional, cell-based
[20] = test system: N2a; assay: In vitro cytotoxic concentration against mouse neuroblastoma (neuro 2A) using MTT coloration; type: functional, cell-based
[21] = test system: CCRF S-180; assay: Growth inhibitory effect administered at dose of 1.5 mg/kg/day given in the schedule of 1,2,3,4,7 day against Sarcoma S-180 tumor transplanted in male JRC mice at eleventh day was determined; type: functional; conditions: Mus musculus, in the assay text read “seventh day” for “eleventh day”; method in brief: as §1
[22] = test system: CCRF S-180; assay: Growth inhibitory effect administered at dose of 1.5 mg/kg/day given in the schedule of 1,2,3,4,7 day against Sarcoma S-180 tumor transplanted in male JRC mice at fourteenth day was determined; type: functional; conditions: Mus musculus, in the assay text read “ninth day” for “fourteenth day”; method in brief: as §1
[23] = test system: CCRF S-180; assay: Growth inhibitory effect when administered at dose of 5.0 mg/kg/day given in the schedule of 1,2,3,4,7 day against Sarcoma S-180 tumor transplanted in male JRC mice at fourteenth day was determined; type: functional, Mus musculus; method in brief: as §1
[24] = test system: CCRF S-180; assay: Growth inhibitory effect when administered at dose of 2.0 mg/kg/day given in the schedule of 1,2,3,4,7 day against Sarcoma S-180 tumor transplanted in male JRC mice at fourteenth day was determined; type: functional, organism-based; conditions: Mus musculus
[25] = test system: B16; assay: Growth inhibitory effect when administered at dose of 1.5 mg/kg/day given in the schedule of 1,2,3,4,7 day against (B16) mouse melanoma at fourteenth day was determined; type: functional; conditions: B16, read-out: Inhibition; method in brief: as §1
[26] = test system: B16; assay: In vitro inhibitory activity against mouse melanoma cell line (B16) using CV coloration; type: functional, cell-based
[27] = test system: B16; assay: Growth inhibitory effect administered at dose of 1.5 mg/kg/day given in the schedule of 1,2,3,4,7 day against (B16) mouse melanoma at eleventh day was determined; type: functional; method in brief: as §1
[28] = test system: B16; assay: Growth inhibitory effect administered at dose of 1.5 mg/kg/day given in the schedule of 1,2,3,4,7 day against (B16) mouse melanoma at fourteenth day was determined; type: functional; method in brief: as §1
[29] = test system: B16; assay: Growth inhibitory effect administered at dose of 5.0 mg/kg/day given in the schedule of 1,2,3,4,7 day against (B16) mouse melanoma at eleventh day was determined; type: functional; method in brief: as §1
[30] = test system: CCRF S-180; assay: Growth inhibitory effect administered at dose of 5.0 mg/kg/day given in the schedule of 1,2,3,4,7 day against Sarcoma S-180 tumor transplanted in male JRC mice at eleventh day was determined; type: functional; conditions: Mus musculus; method in brief: as §1
[31] = test system: CCRF S-180; assay: Growth inhibitory effect administered at dose of 5.0 mg/kg/day given in the schedule of 1,2,3,4,7 day against Sarcoma S-180 tumor transplanted in male JRC mice at fourteenth day was determined; type: functional; conditions: Mus musculus; method in brief: as §1
[32] = test system: B16; assay: Growth inhibitory effect administered at dose of 5.0 mg/kg/day given in the schedule of 1,2,3,4,7 day against (B16) mouse melanoma at fourteenth day was determined; type: functional; method in brief: as §1
[33] = test system: B16; assay: Growth inhibitory effect administered at dose of 2.0 mg/kg/day given in the schedule of 1,2,3,4,7 day against (B16) mouse melanoma at eleventh day was determined; type: functional; method in brief: as §1
[34] = test system: CCRF S-180; assay: Growth inhibitory effect administered at dose of 1.5 mg/kg/day given in the schedule of 1,2,3,4,7 day against Sarcoma S-180 tumor transplanted in male JRC mice at fourteenth day was determined; No effect; type: functional, organism-based; conditions: Mus musculus; method in brief: as §1
[35] = test system: CCRF S-180; assay: Growth inhibitory effect of compound when administered at dose of 1.5 mg/kg/day given in the schedule of 1,2,3,4,7 day against Sarcoma S-180 tumor transplanted in male JRC mice was determined; No effect; conditions: Mus musculus

| Structure (SMILES) | IC50 [1] | IC50 [7] | IC50 [8] | IC50 [9] | IC50 [10] | Activity [11] | Activity [12] | Activity [13] | Activity [14] | Activity [15] | Activity [16] | Activity [17] | Activity [18] | IC50 [19] | IC50 [20] | IC50 [26] | inhibition in vivo at 1.5 mg/kg/day [27] | inhibition in vivo at 1.5 mg/kg/day [28] | inhibition in vivo at 5 mg/kg/day [30] | inhibition in vivo at 5 mg/kg/day [31] | further results |
| --- | --- | --- | --- | --- | --- | --- | --- | --- | --- | --- | --- | --- | --- | --- | --- | --- | --- | --- | --- | --- | --- |
| COc1cccc2c1C(=O)c1c(O)c3c(c(O)c1C2=O)C[C@@](O)(C(=O)CO)C[C@@H]3O[C@H]1C[C@H](N)C(O)[C@H](C)O1 (single isomer, unassigned) [DOXORUBICIN] | < 0.001 µg/mL | 0.31 µg/mL (≈ 0.57 µM) | 0.17 µg/mL (≈ 0.313 µM) | 0.73 µg/mL (≈ 1.34 µM) | < 0.001 µg/mL | 83 | 40 | 60 | 39 | 90 | 114 | 81 | 130 | 0.004 µg/mL (≈ 0.00736 µM) | < 0.001 µg/mL | 0.001 µg/mL (≈ 0.00184 µM) | – | – | – | – | inhibition in vivo at 1.5 mg/kg/day [2]: 70%; inhibition in vivo at 2 mg/kg/day [3]: 25%; inhibition in vivo at 2 mg/kg/day [4]: 70%; inhibition in vivo at 5 mg/kg/day [5]: 65%; inhibition in vivo at 5 mg/kg/day [6]: 75%; inhibition in vivo at 1.5 mg/kg/day [21]: 7%; inhibition in vivo at 1.5 mg/kg/day [22]: 28%; Inhibition [23]: 37%; inhibition in vivo at 5 mg/kg/day ([23]; Mus musculus, CCRF S-180, read-out: Inhibition): 37%; inhibition [24]: Not detectable; inhibition in vivo at 1.5 mg/kg/day [25]: 60% |
| COc1cccc2c1C(=O)c1c(O)c3c(c(O)c1C2=O)C[C@@](O)(C(=O)CO)C[C@@H]3OC1C[C@H](NC(=O)OCC2=C(C(=O)OC(C)(C)C)N3C(=O)/C(=C/C(=O)OC(C)(C)C)[C@@H]3S(=O)(=O)C2)[C@@H](O)[C@H](C)O1 (stereo partly specified) | 0.5 µg/mL (≈ 0.508 µM) | 0.5 µg/mL (≈ 0.508 µM) | 0.4 µg/mL (≈ 0.406 µM) | 0.07 µg/mL (≈ 0.0711 µM) | 0.07 µg/mL (≈ 0.0711 µM) | 87 | 54 | 75 | 102 | 92 | 270 | 90 | 360 | 0.04 µg/mL (≈ 0.0406 µM) | 0.04 µg/mL (≈ 0.0406 µM) | 0.09 µg/mL (≈ 0.0914 µM) | 13% | -49% | -10% | 22% | inhibition in vivo at 5 mg/kg/day [29]: 11%; inhibition in vivo at 5 mg/kg/day [32]: 16% |
| COc1cccc2c1C(=O)c1c(O)c3c(c(O)c1C2=O)C[C@@](O)(C(=O)CO)C[C@@H]3O[C@H]1C[C@H](NC(=O)OCC2=C(C(=O)OC(C)(C)C)N3C(=O)[C@@H](Cl)[C@@H]3S(=O)(=O)C2)[C@@H](O)[C@H](C)O1 | 0.04 µg/mL (≈ 0.0441 µM) | 0.08 µg/mL (≈ 0.0882 µM) | 0.02 µg/mL (≈ 0.022 µM) | 0.04 µg/mL (≈ 0.0441 µM) | 0.03 µg/mL (≈ 0.0331 µM) | 92 | 85 | 90 | 87 | 106 | 225 | 70 | 230 | 0.001 µg/mL (≈ 0.0011 µM) | 0.008 µg/mL (≈ 0.00882 µM) | 0.03 µg/mL (≈ 0.0331 µM) | 75% | 26% | 72% | 30% | Inhibition [33]: 86%; inhibition in vivo at 2 mg/kg/day ([33]; Mus musculus, B16, read-out: Inhibition): 86%; inhibition [34]: inactive; inhibition [35]: inactive |
| CC1=C(C(=O)OC(C)(C)C)N2C(=O)[C@H](Cl)[C@H]2S(=O)(=O)C1 | 2 µg/mL (≈ 6.22 µM) | 6 µg/mL (≈ 18.6 µM) | 6 µg/mL (≈ 18.6 µM) | 2 µg/mL (≈ 6.22 µM) | 6 µg/mL (≈ 18.6 µM) | – | – | – | – | – | – | – | – | 2 µg/mL (≈ 6.22 µM) | 2 µg/mL (≈ 6.22 µM) | 3 µg/mL (≈ 9.32 µM) | – | – | – | – | – |
